We go through 1 compound from ChEMBL document CHEMBL4049426, “Identification of the Clinical Candidate (R)-(1-(4-Fluorophenyl)-6-((1-methyl-1H-pyrazol-4-yl)sulfonyl)-4,4a,5,6,7,8-hexahydro-1H-pyrazolo[3,4-g]isoquinolin-4a-yl)(4-(trifluoromethyl)pyridin-2-yl)methanone (CORT125134): A Selective Glucocorticoid Receptor (GR) Antagonist” (J Med Chem, 2017).

Usually Ki stands for the dissociation constant of the complex between target and ligand, obtained from inhibition or displacement. One may read the Emax as the size of the effect at its maximum, as opposed to the concentration needed. For orientation: inhibition means how much of the control response was suppressed. A higher inhibition goes with a strong effect. As usually defined, the bioavailability is the share of a dose that reaches the circulation, judged against a reference dose that is usually intravenous. Read a high bioavailability as good availability.

One data set deals with T1, Glucocorticoid receptor (Homo sapiens, UniProt P04150).
T1 sequence (P04150 whole entry): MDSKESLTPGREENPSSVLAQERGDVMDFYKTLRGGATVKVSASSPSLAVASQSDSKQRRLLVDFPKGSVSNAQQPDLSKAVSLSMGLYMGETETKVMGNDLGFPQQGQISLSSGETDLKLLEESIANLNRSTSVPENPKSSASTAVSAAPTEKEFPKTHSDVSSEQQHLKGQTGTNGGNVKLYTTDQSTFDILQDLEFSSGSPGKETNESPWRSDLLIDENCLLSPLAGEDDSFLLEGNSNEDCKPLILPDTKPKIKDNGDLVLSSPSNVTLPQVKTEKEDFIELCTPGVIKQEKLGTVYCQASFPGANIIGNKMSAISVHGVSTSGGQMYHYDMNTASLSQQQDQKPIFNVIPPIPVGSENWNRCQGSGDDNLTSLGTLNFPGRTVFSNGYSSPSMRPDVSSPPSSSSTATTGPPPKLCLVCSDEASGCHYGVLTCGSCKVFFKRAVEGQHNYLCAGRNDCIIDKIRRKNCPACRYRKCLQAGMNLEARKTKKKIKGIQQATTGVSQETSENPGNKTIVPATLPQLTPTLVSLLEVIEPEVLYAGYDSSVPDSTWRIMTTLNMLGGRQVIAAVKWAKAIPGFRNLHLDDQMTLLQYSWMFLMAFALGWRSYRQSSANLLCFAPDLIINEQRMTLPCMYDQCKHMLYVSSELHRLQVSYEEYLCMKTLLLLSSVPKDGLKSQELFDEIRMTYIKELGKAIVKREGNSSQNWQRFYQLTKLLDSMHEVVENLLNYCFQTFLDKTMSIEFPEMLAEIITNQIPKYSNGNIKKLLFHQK
The experiment in a line: Antagonist activity at glucocorticoid receptor in human HepG2 cells assessed as inhibition of dexamethasone-induced tyrosine amino transferase activity preincubated for 30 mins followed by dexamethasone addition measured after 20 hrs. The data set is classed as cell-based.

A short description of data set [1]: Protein binding in human plasma. The settings on record: read-out: PPB (converted). It is filed as ADME, cell-free.
Data set [2] concerns the target T2, Glucocorticoid receptor (Homo sapiens) (UniProt P04150).
T2 sequence (whole entry): T1 sequence (P04150 whole entry)
Kind of data set: Agonist activity at glucocorticoid receptor in human primary hepatocytes assessed as induction of tyrosine amino transferase activity measured after 20 hrs relative to control. It is filed as cell-based.

Data set [3] in a line: Protein binding in rat plasma. It is filed as ADME, cell-free. The settings on record: read-out: PPB (converted).
The next data set addresses T3, Cytochrome P450 1A2 (Homo sapiens, UniProt P05177).
T3 sequence (P05177 whole entry): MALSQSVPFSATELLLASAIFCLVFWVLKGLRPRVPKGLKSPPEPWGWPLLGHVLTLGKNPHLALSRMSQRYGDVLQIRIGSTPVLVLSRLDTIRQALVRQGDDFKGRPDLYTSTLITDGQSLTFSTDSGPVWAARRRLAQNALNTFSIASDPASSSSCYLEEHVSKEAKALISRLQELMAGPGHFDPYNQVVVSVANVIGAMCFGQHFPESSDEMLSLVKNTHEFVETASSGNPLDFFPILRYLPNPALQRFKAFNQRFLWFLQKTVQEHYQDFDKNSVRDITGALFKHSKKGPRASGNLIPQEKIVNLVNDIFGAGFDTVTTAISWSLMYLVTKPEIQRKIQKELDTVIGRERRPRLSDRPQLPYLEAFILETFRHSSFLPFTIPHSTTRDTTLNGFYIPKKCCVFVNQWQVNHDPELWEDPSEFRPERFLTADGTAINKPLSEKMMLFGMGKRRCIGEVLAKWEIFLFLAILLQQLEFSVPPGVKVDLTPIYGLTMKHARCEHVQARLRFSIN
Kind of data set: Induction of CYP1A2 in human hepatocytes. It is filed as ADME, cell-based.

Another data set addresses T4, progesterone receptor (Homo sapiens, UniProt P06401).
T4 sequence (P06401 whole entry): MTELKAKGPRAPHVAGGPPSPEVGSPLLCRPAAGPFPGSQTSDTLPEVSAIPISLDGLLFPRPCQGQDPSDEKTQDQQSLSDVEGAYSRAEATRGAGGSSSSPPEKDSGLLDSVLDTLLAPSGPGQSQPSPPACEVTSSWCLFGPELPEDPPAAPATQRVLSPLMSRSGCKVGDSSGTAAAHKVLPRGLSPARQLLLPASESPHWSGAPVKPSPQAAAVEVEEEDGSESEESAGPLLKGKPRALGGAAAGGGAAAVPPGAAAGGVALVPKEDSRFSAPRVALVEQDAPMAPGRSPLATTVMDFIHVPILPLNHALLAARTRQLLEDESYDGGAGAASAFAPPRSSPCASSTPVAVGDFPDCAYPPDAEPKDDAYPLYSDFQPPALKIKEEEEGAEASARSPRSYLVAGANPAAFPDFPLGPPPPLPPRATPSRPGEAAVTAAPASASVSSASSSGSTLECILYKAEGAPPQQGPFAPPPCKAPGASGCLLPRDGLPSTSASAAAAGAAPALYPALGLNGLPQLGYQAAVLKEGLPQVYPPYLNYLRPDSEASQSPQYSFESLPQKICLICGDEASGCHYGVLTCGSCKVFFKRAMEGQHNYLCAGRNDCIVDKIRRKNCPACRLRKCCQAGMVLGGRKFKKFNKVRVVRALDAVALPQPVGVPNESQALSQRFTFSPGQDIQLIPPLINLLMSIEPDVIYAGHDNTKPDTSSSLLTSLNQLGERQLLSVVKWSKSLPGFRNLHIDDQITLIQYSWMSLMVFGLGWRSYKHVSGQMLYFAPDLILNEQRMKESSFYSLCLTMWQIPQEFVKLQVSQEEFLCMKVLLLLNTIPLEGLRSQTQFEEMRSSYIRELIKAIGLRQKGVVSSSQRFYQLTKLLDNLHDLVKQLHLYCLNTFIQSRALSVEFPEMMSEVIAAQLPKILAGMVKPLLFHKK
Kind of data set: Inhibition of radioligand binding to progesterone receptor (unknown origin) at 1 uM relative to control.

The nature of data set [4]: Oral bioavailability in Sprague-Dawley CD-1 rat plasma at 5 mg/kg administered through gavage measured up to 24 hrs by LC/MS analysis. The data set is classed as ADME, organism-based. Put shortly: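 Jugular-catheterized male Sprague Dawley CD-1 rats (220-250g). Oral arm: five rats, 5mg/kg gavage, 1mg/mL in DMSO:0.5% methylcellulose 10:90, 5mL/kg, sampled pre-dose and 0.25-24 h. i.v. arm: three rats, 1mg/kg, 0.5mg/mL in DMSO:PEG400:propylene glycol 10:45:45, sampled pre-dose and 0.08-24 h. Plasma by LC/MS.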

Some results are limits rather than exact numbers.

For `Cn1cc(S(=O)(=O)N2CCC3=Cc4c(cnn4-c4ccc(F)cc4)C[C@]3(C(=O)c3cc(C(F)(F)F)ccn3)C2)cn1` [RELACORILANT], the Ki at Glucocorticoid receptor worked out at 7.2 nM. For the same compound, the fraction unbound is 0.005 in data set [1] and 0.003 in data set [3]. Further, the Emax in data set [2] came out at 0%. At Cytochrome P450 1A2, the Activity result was “Not Active”. In addition, on progesterone receptor, the inhibition at 1 µM is less than 10%. In addition, the bioavailability in data set [4] amounted to 89%.
